Laboratory results from ChEMBL document CHEMBL1177686, “Constrained peptidomimetics as antiplasmodial falcipain-2 inhibitors” (Bioorg Med Chem, 2010).

Experiments:
Falcipain 2 = target: T1, Falcipain 2 (Plasmodium falciparum, UniProt Q9N6S8); assay: Inhibition of Plasmodium falciparum recombinant falcipain-2 after 10 min
T1 sequence (Q9N6S8 whole entry): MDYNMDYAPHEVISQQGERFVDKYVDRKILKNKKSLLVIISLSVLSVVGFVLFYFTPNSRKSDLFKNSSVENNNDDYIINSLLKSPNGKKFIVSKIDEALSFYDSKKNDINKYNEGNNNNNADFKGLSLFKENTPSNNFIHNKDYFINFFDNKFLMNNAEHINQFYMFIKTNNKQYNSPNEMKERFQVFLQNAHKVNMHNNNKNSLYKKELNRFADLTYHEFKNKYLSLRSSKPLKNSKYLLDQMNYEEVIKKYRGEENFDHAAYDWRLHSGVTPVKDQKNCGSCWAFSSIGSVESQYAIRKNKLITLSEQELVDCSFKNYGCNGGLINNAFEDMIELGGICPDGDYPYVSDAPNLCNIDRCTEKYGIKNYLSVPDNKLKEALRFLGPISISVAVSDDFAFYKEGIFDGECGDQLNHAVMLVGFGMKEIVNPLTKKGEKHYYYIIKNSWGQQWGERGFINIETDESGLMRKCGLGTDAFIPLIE

[1] = target: T2, Falcipain 2 (Plasmodium falciparum) (UniProt Q9N6S8); assay: Ratio of Kinact to Ki for Plasmodium falciparum recombinant falcipain-2 after 10 min
T2 sequence (whole entry): T1 sequence (Q9N6S8 whole entry)

Plasmodium falciparum = assay: Antiplasmodial activity against Plasmodium falciparum FCBR infected in human erythrocytes assessed as parasite viability; assay type: functional, organism-based; conditions: FCBR/Columbia
Outline: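 P. falciparum FCBR kept in human A Rh+ erythrocytes, RPMI 1640 with 25 mM HEPES, 20 mM bicarbonate, 0.5% AlbuMAX I, 2.5% hematocrit, 37 °C, 94% N2/1% O2/5% CO2. Early-stage parasites plated at 1% parasitemia with compound (DMSO stock diluted 10-fold in 50% ethanol), 100-0.0488 µM, quadruplicates. Ethanol-only negative and 2 µM chloroquine positive controls. Viability assayed by a published method.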

Rhodesain = Rhodesain (Trypanosoma brucei rhodesiense, UniProt Q95PM0); assay: Inhibition of Trypanosoma brucei rhodesiense rhodesain after 10 mins
Outline: (§1)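 Rhodesain with Cbz-Phe-Arg-AMC 10 µM in 100 mM sodium acetate pH 5.5, 10 mM DTT. Fluorescence (ex 365/em 460 nm) read continuously for 10 min at increasing inhibitor levels, duplicate runs. Kiapp and kinac from hyperbolic kobs fit, corrected to Ki using Km 0.9 µM. k2nd as kinac/Ki, or from kobs/[I] when linear. Dixon plot if time-independent.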

[2] = target: Rhodesain (Trypanosoma brucei rhodesiense) (UniProt Q95PM0); assay: Ratio of Kinact to Ki for Trypanosoma brucei rhodesiense rhodesain after 10 mins; outline: as §1
Cathepsin B = Cathepsin B (Homo sapiens, UniProt P07858); assay: Inhibition of human cathepsin B
Procathepsin L [3] = target: T3, Procathepsin L (Homo sapiens, UniProt P07711); assay: Inhibition of human cathepsin L
Outline: (§2)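 Cathepsin L assay on Cbz-Phe-Arg-AMC 5 µM. […] Second-order constant k2nd taken as kinac/Ki.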
Target sequence in this assay (P07711 whole entry): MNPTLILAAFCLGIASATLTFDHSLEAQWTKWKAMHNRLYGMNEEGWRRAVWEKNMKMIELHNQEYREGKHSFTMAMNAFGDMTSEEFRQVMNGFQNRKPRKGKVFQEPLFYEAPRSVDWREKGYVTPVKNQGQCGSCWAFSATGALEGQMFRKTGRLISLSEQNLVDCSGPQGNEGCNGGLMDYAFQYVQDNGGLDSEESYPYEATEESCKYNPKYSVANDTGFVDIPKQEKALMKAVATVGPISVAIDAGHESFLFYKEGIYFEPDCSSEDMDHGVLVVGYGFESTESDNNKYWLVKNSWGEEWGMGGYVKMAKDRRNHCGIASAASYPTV

[4] = Selectivity ratio of Ki for Plasmodium falciparum recombinant falcipain-2 to Ki for Trypanosoma brucei rhodesiense rhodesain
Procathepsin L [5] = target: T3, Procathepsin L; assay: Ratio of Kinact to Ki for human cathepsin L; outline: as §2
Target sequence in this assay (P07711 114-333 limits assumed): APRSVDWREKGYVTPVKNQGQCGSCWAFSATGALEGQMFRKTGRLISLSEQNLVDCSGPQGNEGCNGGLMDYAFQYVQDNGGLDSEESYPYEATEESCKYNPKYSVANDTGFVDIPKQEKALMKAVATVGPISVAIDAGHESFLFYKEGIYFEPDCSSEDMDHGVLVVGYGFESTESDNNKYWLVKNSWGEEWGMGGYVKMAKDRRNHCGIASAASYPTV

Sequence of Rhodesain (Q95PM0 whole entry): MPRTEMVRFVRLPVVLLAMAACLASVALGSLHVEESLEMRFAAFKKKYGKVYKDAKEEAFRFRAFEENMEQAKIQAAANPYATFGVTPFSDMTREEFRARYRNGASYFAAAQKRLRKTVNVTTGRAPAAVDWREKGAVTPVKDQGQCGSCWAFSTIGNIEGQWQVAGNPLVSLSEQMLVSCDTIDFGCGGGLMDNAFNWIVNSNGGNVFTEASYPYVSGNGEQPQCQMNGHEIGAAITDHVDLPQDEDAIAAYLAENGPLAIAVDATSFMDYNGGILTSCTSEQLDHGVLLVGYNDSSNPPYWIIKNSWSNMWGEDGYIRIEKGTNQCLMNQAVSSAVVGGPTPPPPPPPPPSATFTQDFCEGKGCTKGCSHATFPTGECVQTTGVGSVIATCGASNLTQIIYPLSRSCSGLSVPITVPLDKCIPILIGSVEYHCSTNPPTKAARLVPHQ
Sequence of Rhodesain (Trypanosoma brucei rhodesiense) (Q95PM0 1-450): as the sequence (Q95PM0 whole entry) above

Structure (SMILES)	Ki (Falcipain 2)	Ratio [1]	IC50 (Plasmodium falciparum)	Ki (Rhodesain)	Ratio [2]	Ki (Cathepsin B)	Ki (Procathepsin L [3])	Ratio Ki [4]	Ratio (Procathepsin L [5])	Activity (Plasmodium falciparum)
COC(=O)/C=C/CNC(=O)CN1C(=O)[C@@H](COC(=O)Nc2ccc(Cl)cc2C(F)(F)F)N=C(c2ccccc2)c2cc(Cl)ccc21	0.46 µM	76000	28.9 µM	0.087 µM	220000	6.1 µM	29.8 µM	5	–	–
COC(=O)/C=C/CNC(=O)CN1C(=O)[C@@H](COC(=O)Nc2ccc(Cl)cc2C(F)(F)F)N=C(c2ccccc2)c2ccccc21	0.017 µM	3.57e+06	–	0.81 µM	34600	–	–	5	–	–
COC(=O)/C=C/CNC(=O)CN1C(=O)[C@@H](COC(=O)Nc2ccc(OC)cc2)N=C(c2ccccc2)c2ccccc21	15.1 µM	–	33.1 µM	4.3 µM	–	2.23 µM	12 µM	5	12500	–
CCCCNC(=O)OC[C@H]1N=C(c2ccccc2)c2ccccc2N(CC(=O)NC/C=C/C(=O)OC)C1=O	> 100 µM	–	–	–	–	20.4 µM	2.7 µM	5	9400	Dose-dependent effect
COC(=O)/C=C/CNC(=O)CN1C(=O)[C@@H](COC(=O)NC23CC4CC(CC(C4)C2)C3)N=C(c2ccccc2)c2ccccc21	0.014 µM	1.16e+06	10.7 µM	0.0026 µM	4.62e+06	13.7 µM	65 µM	5	550	–
C=CCNC(=O)CN1C(=O)[C@@H](CO)N=C(c2ccccc2)c2ccccc21	–	–	–	–	–	–	–	5	–	Dose-dependent effect
COC(=O)/C=C/CNC(=O)CN1C(=O)[C@@H](COC(=O)Nc2cccc3ccccc23)N=C(c2ccccc2)c2ccccc21	3.48 µM	–	17.6 µM	0.93 µM	–	25 µM	12.2 µM	5	6400	–
COC(=O)/C=C/[C@H](CC(C)C)NC(=O)CN1C(=O)[C@@H](COC(=O)Nc2ccc(Cl)cc2C(F)(F)F)N=C(c2ccccc2)c2ccccc21	2.22 µM	18000	26.9 µM	0.87 µM	36000	39.1 µM	> 150 µM	5	–	–
COC(=O)/C=C/CNC(=O)CN1C(=O)[C@@H](COC(=O)Nc2ccc(Cl)cc2C(F)(F)F)N=C(c2ccc(Br)cc2)c2ccccc21	1.56 µM	24500	6.33 µM	0.47 µM	46000	> 150 µM	> 150 µM	5	–	–
COC(=O)/C=C/CNC(=O)CN1C(=O)[C@@H](COC(=O)NC2CCCCC2)N=C(c2ccccc2)c2ccccc21	89 µM	–	–	–	–	12.4 µM	76.5 µM	5	–	Dose-dependent effect
CC(C)C[C@H](NC(=O)[C@H]1O[C@@H]1C(=O)O)C(=O)NCCCCN=C(N)N	–	1.59e+06	–	–	–	–	–	–	–	–
COC(=O)/C=C/CNC(=O)CN1C(=O)[C@@H](COC(=O)Nc2ccc(Cl)cc2C(F)(F)F)N=C(c2ccc(OC)cc2)c2ccccc21	> 100 µM	–	–	–	–	10.9 µM	59.9 µM	5	–	–
